Reference: ChEMBL document CHEMBL1125907, “Folate analogues. 34. Synthesis and antitumor activity of non-polyglutamylatable inhibitors of dihydrofolate reductase” (J Med Chem, 1991)

Assays:
[1] = system: CCRF-CEM; test: (§1) Relative activity when compared to the activity of aminopterin in CCRF-CEM Human leukemia cell at a concentration of 50 uM; format: functional
In short: (§2)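 Used purified folylpolyglutamate synthetase (FPGS) isolated from CCRF-CEM human leukemia cells. Each compound was tested as an alternative substrate. Activity was read as [3H]glutamate incorporation and expressed relative to aminopterin as reference substrate at 50 μM. Test compounds were examined at concentrations up to 200 μM.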

[2] = biological target: T1, Dihydrofolate reductase (Homo sapiens, UniProt P00374); test: Compound was tested for its inhibitory activity on Recombinant Human Dihydrofolate Reductase.
T1 sequence (P00374 whole entry): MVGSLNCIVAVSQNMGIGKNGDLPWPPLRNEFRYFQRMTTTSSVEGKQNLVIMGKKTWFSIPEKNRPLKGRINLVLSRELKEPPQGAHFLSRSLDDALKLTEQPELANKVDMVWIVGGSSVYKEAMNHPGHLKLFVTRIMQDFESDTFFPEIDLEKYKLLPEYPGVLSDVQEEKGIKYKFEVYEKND

[3] = system: CCRF-CEM; test: Relative activity when compared to the activity of aminopterin in CCRF-CEM Human leukemia cell at a concentration of 200 uM; format: functional; in short: as §2
[4] = system: CCRF-CEM; test: Compound was tested for its inhibitory activity in tumor cell growth in CCRF-CEM in human.; format: functional, cell-based
[5] = system: Manca; test: Compound was tested for its inhibitory activity manca tumor cell growth; format: functional, cell-based; conditions: Homo sapiens
[6] = system: H35R0.3; test: Compound was tested for growth inhibition of H35 Hepatoma cells.; format: functional, cell-based; conditions: Rattus norvegicus
In short: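 H35 hepatoma cells grown 24 h, then exposed to compound for a 6-h pulse (24–30 h); growth read as cell counts after 72 h in culture medium.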

[7] = system: H35R0.3; test: Compound was tested for its inhibitory activity in tumor cell growth in H35R cells; format: functional, cell-based; conditions: Rattus norvegicus
[8] = system: H35R0.3; test: Compound was tested for its inhibitory activity in tumor cell growth in H35 hepatoma cells; format: functional, cell-based; conditions: Rattus norvegicus
[9] = system: H35R0.3; test: Compound was tested for inhibition of folinic acid transport in H35 Hepatoma cells.; format: functional, cell-based; conditions: Rattus norvegicus
[10] = biological target: T2, Folylpolyglutamate synthase, mitochondrial (Homo sapiens, UniProt Q05932); test: Compound was evaluated for the inhibition of Folyl-polyglutamate synthase in CCRF-CEM Human leukemia cell.
T2 sequence (Q05932 whole entry): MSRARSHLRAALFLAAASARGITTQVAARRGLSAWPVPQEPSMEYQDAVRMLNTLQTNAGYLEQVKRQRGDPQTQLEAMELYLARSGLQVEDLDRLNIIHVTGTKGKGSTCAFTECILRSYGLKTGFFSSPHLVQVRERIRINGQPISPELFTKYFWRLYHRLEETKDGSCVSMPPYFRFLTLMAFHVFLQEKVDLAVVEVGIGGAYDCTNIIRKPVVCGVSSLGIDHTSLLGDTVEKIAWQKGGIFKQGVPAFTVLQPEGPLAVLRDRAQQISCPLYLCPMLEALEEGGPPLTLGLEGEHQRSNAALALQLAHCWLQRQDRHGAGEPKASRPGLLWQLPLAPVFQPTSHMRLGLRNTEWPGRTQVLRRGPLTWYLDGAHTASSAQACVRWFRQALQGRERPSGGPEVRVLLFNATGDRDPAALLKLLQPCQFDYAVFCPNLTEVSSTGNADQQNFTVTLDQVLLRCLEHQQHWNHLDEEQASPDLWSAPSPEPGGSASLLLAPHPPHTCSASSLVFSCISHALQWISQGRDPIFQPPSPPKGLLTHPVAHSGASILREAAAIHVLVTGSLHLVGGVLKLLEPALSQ
In short: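 Purified folylpolyglutamate synthetase from CCRF-CEM human leukemia cells, with 50 µM aminopterin as substrate. Increasing amounts of test compound were added to the assay mixture. Activity was read as [3H]glutamate incorporation, and inhibition was expressed as IC50.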

[11] = system: H35R0.3; test: Compound was tested for inhibition of folinic acid transport in H35 Hepatoma cells; No Inhibition at 50 uM; format: functional, cell-based, Rattus norvegicus
[12] = system: CCRF-CEM; test: as §1; format: functional; remark: listed apart in the source
In short: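 Purified folylpolyglutamate synthetase from CCRF-CEM human leukemia cells; substrate activity measured as [3H]glutamate incorporation with compound up to 200 μM, expressed relative to aminopterin at 50 μM.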

Nc1nc(N)c2nc(CCc3ccc(C(=O)N[C@@H](CCC(=O)O)C(=O)O)cc3)cnc2n1
Relative activity [1]: 60 | IC50 [2]: 4.1 nM

C=C(CC(NC(=O)c1ccc(CCc2cnc3nc(N)nc(N)c3n2)cc1)C(=O)O)C(=O)O (stereo not drawn)
Relative activity [3]: <2 | IC50 [4]: 13 nM | IC50 [2]: 8.8 nM | IC50 [5]: 9.9 nM | IC50 [6]: > 20000 nM | IC50 [7]: 18400 nM | IC50 [8]: 39 nM | IC50 [9]: 5500 nM | IC50 [10]: > 200000 nM

CN(Cc1cnc2nc(N)nc(N)c2n1)c1ccc(C(=O)NC(C(=O)O)C(O)CC(=O)O)cc1 (stereo not drawn)
Relative activity [1]: <3 | IC50 [2]: 5.3 nM | IC50 [5]: 48 nM | IC50 [7]: 5600 nM | IC50 [8]: 85 nM | IC50 [10]: > 200000 nM | IC50 [11]: No inhibition

C=C(CC(NC(=O)c1ccc(C(CC)Cc2cnc3nc(N)nc(N)c3n2)cc1)C(=O)O)C(=O)O (stereo not drawn)
Relative activity [3]: <1 | IC50 [4]: 7.4 nM | IC50 [2]: 5.8 nM | IC50 [5]: 3.8 nM | IC50 [6]: 14000 nM | IC50 [7]: 14000 nM | IC50 [8]: 6.3 nM | IC50 [9]: 1500 nM | IC50 [10]: 118000 nM

C=C(CC(NC(=O)c1ccc(N(C)Cc2cnc3nc(N)nc(N)c3n2)cc1)C(=O)O)C(=O)O (stereo not drawn)
Relative activity [3]: <1 | IC50 [4]: 30 nM | IC50 [2]: 6.4 nM | IC50 [5]: 26 nM | IC50 [6]: 3900 nM | IC50 [7]: 21000 nM | IC50 [8]: 16 nM | IC50 [9]: 7000 nM | IC50 [10]: > 200000 nM

Nc1nc(N)c2nc(CCc3ccc(C(=O)NC(C(=O)O)C(O)CC(=O)O)cc3)cnc2n1 (stereo not drawn)
Relative activity [1]: <3 | IC50 [2]: 5.9 nM | IC50 [5]: 29 nM | IC50 [10]: > 50000 nM

Nc1nc(N)c2nc(CNc3ccc(C(=O)N[C@@H](CCC(=O)O)C(=O)O)cc3)cnc2n1 [AMINOPTERIN]
Relative activity [12]: 100

CN(Cc1cnc2nc(N)nc(N)c2n1)c1ccc(C(=O)N[C@@H](CCC(=O)O)C(=O)O)cc1 [METHOTREXATE]
IC50 [6]: 85 nM | IC50 [9]: 18000 nM
